Legend:
[1] = target: T1, Adrenergic receptor alpha-1 (Homo sapiens) (UniProt P35348+P25100+P35368); experiment: Alpha-1-adrenergic activity as efficacy in rabbit ear artery relative to noradrenaline; assay type: functional, tissue-based; conditions: Oryctolagus cuniculus, target entry is the homologue from another species
In short: (§1)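 Isolated rabbit ear artery segment, circular smooth muscle tension measured isometrically; cocaine blocks neuronal uptake, rauwolscine blocks α2-receptors. Cumulative noradrenaline curve (10^-10–10^-5 M) sets the maximum, then after washout a cumulative curve for the test drug. pD2 = −log molar concentration giving 50% of NA maximum; efficacy = drug maximum relative to NA. n = 3-5.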

Rattus norvegicus [2] = species on record: Rattus norvegicus; experiment: Change in blood pressure was reported in pithed rat; assay type: functional
In short: (§2)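 Pithed rats with jugular vein catheter for iv dosing and carotid catheter for arterial pressure, about 15 min equilibration. Single increasing iv doses are given and the rise in diastolic pressure is read to build a dose-response curve. pD2 is taken from that curve; efficacy is relative to noradrenaline. n = 3.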

[3] = target: T1, Adrenergic receptor alpha-1 (Homo sapiens); experiment: Alpha-1-adrenergic activity as potency in rabbit ear artery compared to noradrenaline; assay type: functional, tissue-based; conditions: Oryctolagus cuniculus, target entry is the homologue from another species; in short: as §1
Rattus norvegicus [4] = species on record: Rattus norvegicus; experiment: Alpha-1/alpha-2-agonistic activity by measuring their potency in pithed rat based on noradrenaline; assay type: functional; in short: as §2
Rattus norvegicus [5] = species on record: Rattus norvegicus; experiment: Alpha-1/Alpha-2-agonistic activity by measuring their efficacy in pithed rat based on noradrenaline; assay type: functional; in short: as §2
Rattus norvegicus [6] = species on record: Rattus norvegicus; experiment: Alpha-1/Alpha-2-agonistic activity by measuring their potency in pithed rat based on noradrenaline; assay type: functional; in short: as §2
Rattus norvegicus [7] = species on record: Rattus norvegicus; experiment: alpha-1/alpha-2-agonistic activity by measuring their potency in pithed rat based on noradrenaline; assay type: functional; in short: as §2
[8] = target: T1, Adrenergic receptor alpha-1 (Homo sapiens); experiment: alpha-1-adrenergic activity by measuring their potency in rabbit ear artery based on noradrenaline; assay type: functional, tissue-based; conditions: Oryctolagus cuniculus, target entry is the homologue from another species; in short: as §1
Rattus norvegicus [9] = species on record: Rattus norvegicus; experiment: Alpha-1/alpha-2-agonistic activity by measuring their efficacy in pithed rat based on noradrenaline; assay type: functional; in short: as §2
[10] = target: T1, Adrenergic receptor alpha-1 (Homo sapiens); experiment: alpha-1-adrenergic activity by measuring their efficacy in rabbit ear artery based on noradrenaline; assay type: functional, tissue-based; conditions: Oryctolagus cuniculus, target entry is the homologue from another species; in short: as §1
[11] = target: T1, Adrenergic receptor alpha-1 (Homo sapiens); conditions: Oryctolagus cuniculus; Artery
[12] = target: T1, Adrenergic receptor alpha-1 (Homo sapiens); conditions: Oryctolagus cuniculus; Artery; remark: listed apart in the source
Rattus norvegicus [13] = species on record: Rattus norvegicus; experiment: alpha-1/alpha-2-agonistic activity by measuring their efficacy in pithed rat based on noradrenaline; assay type: functional; in short: as §2

Row | Structure (SMILES) | E [1] | Increase in blood pressure (P/R) (Rattus norvegicus [2]) [%] | pD2 [3] | E (Rattus norvegicus [5]) | pD2 (Rattus norvegicus [6]) | further results
1 | COc1ccc(Cl)c2c1CC1C(C2)OCCN1C (centres undefined) | 89 | -5 | 5.97 | 40 | – | pD2 (Rattus norvegicus [4]): 5.89
2 | COc1ccc(SC)c2c1C[C@H]1[C@@H](C2)OCCN1C (stereo in doubt; 15) [listing 1 of 2 here] | – | -40 | – | 23 | 6.19 | –
3 | COc1ccc(SC)c2c1CC1C(CCCN1C)C2 (stereo in doubt; cis) [listing 1 of 2 here] | – | – | – | – | <4 | –
4 | COc1ccc(SC)c2c1C[C@H]1[C@@H](C2)OCCN1C (stereo in doubt; 15) [listing 2 of 2 here] | 100 | – | 5.4 | – | – | –
5 | CCSc1ccc(OC)c2c1CC1CCCN(C)C1C2 (stereo in doubt) [listing 1 of 2 here] | – | – | < 4 | – | – | –
6 | COc1ccc(SC)c2c1CC1C(CCCN1C)C2 (stereo in doubt; 33) [listing 1 of 2 here] | – | -87 | – | 85 | 7.36 | –
7 | CCCN1CCOC2Cc3c(SC)ccc(OC)c3CC21 (centres undefined) | 98 | -76 | 6.78 | 38 | 6.18 | –
8 | CCN1CC(C)OC2Cc3c(SC)ccc(OC)c3CC21 (centres undefined) | 93 | -34 | 6.47 | 29 | 6.45 | –
9 | COc1ccc(SC)c2c1CC1C(C2)OC(C)CN1C (centres undefined) | 67 | – | – | – | – | pD2 (Rattus norvegicus [7]): <4; pD2 [8]: 5.83
10 | CCSc1ccc(OC)c2c1CC1OCCN(C)C1C2 (centres undefined) | 95 | -80 | – | – | – | pD2 (Rattus norvegicus [7]): 6.48; E (Rattus norvegicus [9]): 86; pD2 [8]: 8.2
11 | CCSc1ccc(OC)c2c1CC1CCCN(C)C1C2 (stereo in doubt; 31) [listing 1 of 2 here] | – | -93 | – | 80 | 6.68 | –
12 | COc1ccc(SC)c2c1C[C@H]1[C@@H](C2)OCCN1C (stereo in doubt; 14) [listing 1 of 2 here] | – | – | – | – | – | pD2 [8]: 7.5; E [10]: 110
13 | CCSc1ccc(OC)c2c1CC1CCCN(C)C1C2 (stereo in doubt; 31) [listing 2 of 2 here] | 97 | – | 6.46 | – | – | –
14 | CCN1CCOC2Cc3c(SC)ccc(OC)c3CC21 (centres undefined) | 98 | -84 | 7.42 | 79 | 6.84 | –
15 | COc1ccc(SC)c2c1C[C@@H](N)CC2 | 98 | -94 | 7.48 | 73 | 7.92 | –
16 | COc1ccc([N+](=O)[O-])c2c1CC1C(C2)OCCN1C (centres undefined) | 85 | -22 | – | – | – | pD2 (Rattus norvegicus [7]): 6; E (Rattus norvegicus [9]): 17; pD2 [8]: 5.45
17 | CCSc1ccc(OC)c2c1CC1CCCN(C)C1C2 (stereo in doubt) [listing 2 of 2 here] | – | -25 | – | 18 | 6.12 | –
18 | CCC1CN(C)C2Cc3c(OC)ccc(SC)c3CC2O1 (centres undefined) | 42 | 0 | 5.35 | 20 | 6.1 | –
19 | NC[C@H](O)c1ccc(O)c(O)c1 | – | – | – | – | – | PD2 [11]: 7.7; E [12]: 100
20 | COc1ccc(SC)c2c1CC1C(CCCN1C)C2 (stereo in doubt; trans) | – | -79 | – | 72 | 6.92 | –
21 | COc1ccc(SC)c2c1CC1C(CCCN1C)C2 (stereo in doubt; cis) [listing 2 of 2 here] | – | – | < 4 | – | – | –
22 | COc1ccc(SC)c2c1C[C@H]1[C@@H](C2)OCCN1C (stereo in doubt; 14) [listing 2 of 2 here] | – | -79 | – | – | – | pD2 (Rattus norvegicus [7]): 6.74; E (Rattus norvegicus [13]): 76
23 | COc1ccc(SC)c2c1CC1C(CCCN1C)C2 (stereo in doubt; 33) [listing 2 of 2 here] | 109 | – | 8.4 | – | – | –

Source: ChEMBL document CHEMBL1126149, “Centrally acting alpha 1-adrenoceptor agonists based on hexahydronaphth[2,3-b]-1,4-oxazines and octahydrobenzo[g]quinolines” (1992)
